The source made the active and inactive calls. The rule behind the calls is not given here.
Tests used:
MDA-MB-231 = test: Growth inhibition of human MDA-MB-231 cells after 48 hrs by sulforhodamine B assay; type: functional; conditions: MDA-MB-231, 48 h
Summary of the method: (§1)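 NCI screen panel. Five 10-fold concentrations from 10^-4 to 10^-8 M. Exposure for the last 48 h of a 72 h incubation. Growth estimated by sulforhodamine B protein assay. GI50 is the concentration giving 50% growth inhibition. Where that level was not reached or was exceeded, the value is given as above or below the highest or lowest concentration tested.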

UACC-257 = test: Growth inhibition of human UACC257 cells after 48 hrs by sulforhodamine B assay; type: functional; conditions: UACC-257, 48 h
Summary of the method: (§2)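 NCI in vitro panel screen. Compounds tested at five 10-fold dilutions, 10^-4 to 10^-8 M. Cells in 96-well plates were exposed for the last 48 h of a 72 h incubation. Viability/growth was read by sulforhodamine B protein assay. GI50 is the concentration giving 50% growth inhibition. Values beyond the tested range are reported as greater or less than the maximum or minimum concentration.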

NCI-H522 = test: Growth inhibition of human NCI-H522 cells after 48 hrs by sulforhodamine B assay; type: functional; conditions: NCI-H522, 48 h; summary of the method: as §1
DU-145 = test: Growth inhibition of human DU145 cells after 48 hrs by sulforhodamine B assay; type: functional; conditions: DU-145, 48 h; summary of the method: as §1
786-0 = test: Growth inhibition of human 786-0 cells after 48 hrs by sulforhodamine B assay; type: functional; conditions: 786-0, 48 h; summary of the method: as §1
OVCAR-8 = test: Growth inhibition of human OVCAR8 cells after 48 hrs by sulforhodamine B assay; type: functional; conditions: OVCAR-8, 48 h; summary of the method: as §1
HOP-92 = test: Growth inhibition of human HOP92 cells after 48 hrs by sulforhodamine B assay; type: functional; conditions: HOP-92, 48 h; summary of the method: as §1
CAKI-1 = test: Growth inhibition of human Caki1 cells after 48 hrs by sulforhodamine B assay; type: functional; conditions: CAKI-1, 48 h; summary of the method: as §1
OVCAR-3 = test: Growth inhibition of human OVCAR-3 cells after 48 hrs by sulforhodamine B assay; type: functional; conditions: OVCAR-3, 48 h; summary of the method: as §1
MT4 = test: Antiproliferative activity against human MT4 cells assessed as reduction of growth by MTT assay; type: functional, cell-based
Summary of the method: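 MT-4 lymphoblastoid T cells (ATCC) in RPMI 1640 with 10% FCS, penicillin/streptomycin, checked for mycoplasma. 1 × 10⁴ mock-infected cells per well with serial dilutions from a 100 mM DMSO stock. Incubated 4 days at 37 °C, viable cells counted by MTT. IC50 versus untreated controls by linear regression. Mean of three separate experiments.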

Malme-3M = test: Growth inhibition of human MALME-3M cells after 48 hrs by sulforhodamine B assay; type: functional; summary of the method: as §1
MDA-MB-435 = test: Growth inhibition of human MDA-MB-435 cells after 48 hrs by sulforhodamine B assay; type: functional; conditions: MDA-MB-435, 48 h; summary of the method: as §1
OVCAR-4 = test: Growth inhibition of human OVCAR4 cells after 48 hrs by sulforhodamine B assay; type: functional; conditions: OVCAR-4, 48 h; summary of the method: as §1
T47D = test: Growth inhibition of human T47D cells after 48 hrs by sulforhodamine B assay; type: functional; summary of the method: as §2
UACC-62 = test: Growth inhibition of human UACC62 cells after 48 hrs by sulforhodamine B assay; type: functional; conditions: UACC-62, 48 h; summary of the method: as §2
SW-620 = test: Growth inhibition of human SW620 cells after 48 hrs by sulforhodamine B assay; type: functional; conditions: SW-620, 48 h; summary of the method: as §2
SF-268 = test: Growth inhibition of human SF268 cells after 48 hrs by sulforhodamine B assay; type: functional; conditions: SF-268, 48 h; summary of the method: as §1
MCF7 = test: Growth inhibition of human MCF7 cells after 48 hrs by sulforhodamine B assay; type: functional; conditions: MCF7, 48 h; summary of the method: as §1
HCT-15 = test: Growth inhibition of human HCT15 cells after 48 hrs by sulforhodamine B assay; type: functional; conditions: HCT-15, 48 h; summary of the method: as §1
UO-31 = test: Growth inhibition of human UO31 cells after 48 hrs by sulforhodamine B assay; type: functional; conditions: UO-31, 48 h; summary of the method: as §2
K562 = test: Growth inhibition of human K562 cells after 48 hrs by sulforhodamine B assay; type: functional; conditions: K562, 48 h; summary of the method: as §1
NCI-H460 = test: Growth inhibition of human NCI-H460 cells after 48 hrs by sulforhodamine B assay; type: functional; conditions: NCI-H460, 48 h; summary of the method: as §1
SK-MEL-5 = test: Growth inhibition of human SK-MEL-5 cells after 48 hrs by sulforhodamine B assay; type: functional; conditions: SK-MEL-5, 48 h; summary of the method: as §1
M14 = test: Growth inhibition of human M14 cells after 48 hrs by sulforhodamine B assay; type: functional; conditions: M14, 48 h; summary of the method: as §1
SR = test: Growth inhibition of human SR cells after 48 hrs by sulforhodamine B assay; type: functional; summary of the method: as §2
U-251 = test: Growth inhibition of human U251 cells after 48 hrs by sulforhodamine B assay; type: functional; conditions: U-251, 48 h; summary of the method: as §2
ACHN = test: Growth inhibition of human ACHN cells after 48 hrs by sulforhodamine B assay; type: functional; summary of the method: as §1
A549 = test: Growth inhibition of human A549 cells after 48 hrs by sulforhodamine B assay; type: functional; conditions: A549, 48 h; summary of the method: as §1
TK-10 = test: Growth inhibition of human TK10 cells after 48 hrs by sulforhodamine B assay; type: functional; conditions: TK-10, 48 h; summary of the method: as §2
HT-29 = test: Growth inhibition of human HT-29 cells after 48 hrs by sulforhodamine B assay; type: functional; conditions: HT-29, 48 h; summary of the method: as §1
EKVX = test: Growth inhibition of human EKVX cells after 48 hrs by sulforhodamine B assay; type: functional; summary of the method: as §1
SK-OV-3 = test: Growth inhibition of human SKOV3 cells after 48 hrs by sulforhodamine B assay; type: functional; conditions: SK-OV-3, 48 h; summary of the method: as §1
NCI-H23 = test: Growth inhibition of human NCI-H23 cells after 48 hrs by sulforhodamine B assay; type: functional; conditions: NCI-H23, 48 h; summary of the method: as §1
SK-MEL-28 = test: Growth inhibition of human SK-MEL-28 cells after 48 hrs by sulforhodamine B assay; type: functional; conditions: SK-MEL-28, 48 h; summary of the method: as §1
NCI-H322M = test: Growth inhibition of human NCI-H322M cells after 48 hrs by sulforhodamine B assay; type: functional; summary of the method: as §1
IGROV-1 = test: Growth inhibition of human IGROV1 cells after 48 hrs by sulforhodamine B assay; type: functional; conditions: IGROV-1, 48 h; summary of the method: as §1
PC-3 = test: Growth inhibition of human PC3 cells after 48 hrs by sulforhodamine B assay; type: functional; conditions: PC-3, 48 h; summary of the method: as §1
SN12C = test: Growth inhibition of human SN12C cells after 48 hrs by sulforhodamine B assay; type: functional; summary of the method: as §2
HCT-116 = test: Growth inhibition of human HCT116 cells after 48 hrs by sulforhodamine B assay; type: functional; conditions: HCT-116, 48 h; summary of the method: as §1
MOLT-4 = test: Growth inhibition of human MOLT4 cells after 48 hrs by sulforhodamine B assay; type: functional; conditions: MOLT-4, 48 h; summary of the method: as §1
BT-549 = test: Growth inhibition of human BT549 cells after 48 hrs by sulforhodamine B assay; type: functional; conditions: BT-549, 48 h; summary of the method: as §1
SF-295 = test: Growth inhibition of human SF295 cells after 48 hrs by sulforhodamine B assay; type: functional; conditions: SF-295, 48 h; summary of the method: as §1
KM12 = test: Growth inhibition of human KM12 cells after 48 hrs by sulforhodamine B assay; type: functional; conditions: KM12, 48 h; summary of the method: as §1
[1] = Growth inhibition of human […] cells after 48 hrs by sulforhodamine B assay; type: functional; summary of the method: as §1
HL-60(TB) = test: Growth inhibition of human HL-60(TB) cells after 48 hrs by sulforhodamine B assay; type: functional; conditions: HL-60, 48 h
Summary of the method: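 NCI 60-cell-line screen protocol: cells exposed to compound at five 10-fold dilutions from 10^-4 to 10^-8 M for the last 48 h of a 72 h incubation. Sulforhodamine B protein assay estimated viability/growth. GI50 (50% growth inhibition) derived; where not reached or exceeded, reported as greater or less than the highest or lowest concentration tested.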

SK-MEL-2 = test: Growth inhibition of human SK-MEL-2 cells after 48 hrs by sulforhodamine B assay; type: functional; conditions: SK-MEL-2, 48 h; summary of the method: as §1
RXF 393 = test: Growth inhibition of human RXF393 cells after 48 hrs by sulforhodamine B assay; type: functional; conditions: RXF 393, 48 h; summary of the method: as §1
[2] = system: Human immunodeficiency virus 1; test: Antiviral activity against HIV1 in human MT4 cells assessed as prevention of virus-induced cytopathogenicity; type: functional, organism-based
Summary of the method: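 MT-4 cells, 1 × 10⁴ per well, with serial compound dilutions from a 100 mM DMSO stock. Infected with HIV-1 at 100 CCID50. Four-day incubation at 37 °C, then viable cells measured by MTT. Read-out is inhibition of virus-induced cytopathogenicity, assessed at non-cytotoxic concentrations.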

Molecule N#CC(C#N)=CN1CCN(C(=O)c2ccccc2)C1=S has a GI50 (MDA-MB-231) of 36.1 µM, a GI50 (UACC-257) of 25.3 µM and a GI50 (NCI-H522) of 15.9 µM. For the same molecule, the GI50 (DU-145) was 24.4 µM, the GI50 (786-0) was 38.9 µM and the GI50 (OVCAR-8) was 77 µM. The GI50 (HOP-92) was 56.8 µM, the GI50 (CAKI-1) was 28.7 µM and the GI50 (OVCAR-3) was 36.4 µM. The IC50 (MT4) was 11 µM, the GI50 (Malme-3M) was 10.2 µM and the GI50 (MDA-MB-435) was 38.8 µM. It also gave a GI50 (OVCAR-4) of 59.3 µM, a GI50 (T47D) of 89.2 µM and a GI50 (UACC-62) of 50.4 µM. It also gave a GI50 (SW-620) of 33.7 µM, a GI50 (SF-268) of 21.3 µM and a GI50 (MCF7) of 16.7 µM. The GI50 (HCT-15) was 36.4 µM, the GI50 (UO-31) was 20.4 µM and the GI50 (K562) was 79.5 µM. The GI50 (NCI-H460) was 20 µM, the GI50 (SK-MEL-5) was 23.3 µM and the GI50 (M14) was 37.3 µM. For the same molecule, the GI50 (SR) was 18.8 µM, the GI50 (U-251) was 38.2 µM and the GI50 (ACHN) was 18.8 µM. It also gave a GI50 (A549) of 37.1 µM, a GI50 (TK-10) of 23.3 µM and a GI50 (HT-29) of 42 µM. For the same molecule, the GI50 (EKVX) was 3.5 µM, the GI50 (SK-OV-3) was 66.7 µM and the GI50 (NCI-H23) was 26.1 µM. For the same molecule, the GI50 (SK-MEL-28) was 45.5 µM, the GI50 (NCI-H322M) was 33.4 µM and the GI50 (IGROV-1) was 28.2 µM. The GI50 (PC-3) was 60 µM, the GI50 (SN12C) was 24.6 µM and the GI50 (HCT-116) was 34 µM. For the same molecule, the GI50 (MOLT-4) was 39.2 µM, the GI50 (BT-549) was 22.8 µM and the GI50 (SF-295) was 46.2 µM. It also gave a GI50 (KM12) of 32.3 µM, a GI50 [1] of 35.3 µM and a GI50 (HL-60(TB)) of 33.5 µM. The GI50 (SK-MEL-2) was 18.4 µM and the GI50 (RXF 393) was 22.7 µM.
For N#CC(C#N)=CN1CCNC1=S, the Activity [2] was “inactive”.
With CCOC(=O)/C(=C/N1CCNC1=S)C(=O)c1ccccc1 the Activity [2] was “inactive”.
In the case of N#C/C(=C\N1CCNC1=S)C(N)=O, the Activity [2] is reported as “inactive”.
In the case of COC(=O)/C(C#N)=C/N1CCNC1=S, the Activity [2] is reported as “inactive”.
With COC(=O)/C(=C\N1CCNC1=S)C(C)=O the Activity [2] was “inactive”.
For N#C/C(=C\N1CCNC1=S)C(=O)Nc1ccc(Cl)cc1, the Activity [2] was “inactive”.

From ChEMBL document CHEMBL1138555, “N-acylated and N,N'-diacylated imidazolidine-2-thione derivatives and N,N'-diacylated tetrahydropyrimidine-2(1H)-thione analogues: synthesis and antiproliferative activity” (Eur J Med Chem, 2009)
